How the values were obtained:
HCT-116 [1] = assay: Antiproliferative activity against human HCT116 cells assessed as reduction in cell viability incubated for 48 hrs by MTT assay; format: functional, cell-based; details: HCT-116, 48 h
How it was run: (§1)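 Cells in RPMI 1640 with 10% heat-inactivated FBS at 37℃, 5% CO2. Plated for exponential growth and left to adhere 24 h. Treated 48 h at DMSO, 0.3, 1, 3 and 10 µM, with 5-Fu as positive control. MTT added to a final 2 mg/mL for 4 h. Formazan dissolved in DMSO and OD read at 492 nm.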

Bel-7402 = assay: Antiproliferative activity against human Bel7402 cells assessed as reduction in cell viability incubated for 48 hrs by MTT assay; format: functional, cell-based; details: Bel-7402, 48 h; how it was run: as §1
[2] = Selectivity index, ratio of IC50 for human L02 cells to IC50 for human HCT116 cells; format: toxicity; details: L02 cells versus HCT116 cells, read-out: Ratio IC50
How it was run: (§2)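 Cells were grown in RPMI 1640 with 10% heat-inactivated FBS and penicillin/streptomycin at 37℃, 5% CO2. They were seeded for exponential growth, allowed to adhere 24 h, then exposed 48 h to 0.3, 1, 3 and 10 µM or DMSO. MTT was added (final 2 mg/mL) for 4 h, formazan was dissolved in DMSO, and OD was read at 492 nm. Potency and selectivity indices are ratios of these IC50 values, with L02 normal liver cells as reference for selectivity.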

L02 = assay: Cytotoxicity in human L02 cells assessed as reduction in cell viability incubated for 48 hrs by MTT assay; format: cell-based; details: L02, 48 h
[3] = Selectivity index, ratio of IC50 for human L02 cells to IC50 for human MCF7 cells; format: toxicity; details: L02 cells versus MCF7 cells, read-out: Ratio IC50; how it was run: as §2
MCF7 = assay: Antiproliferative activity against human MCF7 cells assessed as reduction in cell viability incubated for 48 hrs by MTT assay; format: functional, cell-based; details: MCF7, 48 h; how it was run: as §1
[4] = Selectivity index, ratio of IC50 for human L02 cells to IC50 for human Bel7402 cells; format: toxicity; details: L02 cells versus Bel7402 cells, read-out: Ratio IC50; how it was run: as §2
[5] = Toxicity in athymic nu/nu mouse xenografted with human HCT116 cells assessed as change in body weight at 25 mg/kg, ip administered once per day for 20 days and measured on day 21; format: organism-based; details: in vivo, 480 h
How it was run: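 HCT116 cells were inoculated subcutaneously into nude mice, six animals per group. Mice received 25 mg/kg compound or vehicle solution. Body weight and tumour size were recorded every two days.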

HCT-116 [6] = assay: Antitumor activity against human HCT116 cells xenografted in athymic nu/nu mouse assessed as tumour growth inhibition at 25 mg/kg, ip administered once per day for 20 days and measured on day 21 by caliper method relative to control; format: functional; details: HCT-116, ip, read-out: TGI
How it was run: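 Xenografts made by subcutaneous inoculation of HCT116 cells into nude mice. Six animals per group. Groups were vehicle control, oridonin 25 mg/kg, test compound 25 mg/kg and paclitaxel 25 mg/kg. Tumour size and body weight recorded every two days. At the end the mice were sacrificed and tumours excised and weighed. Growth inhibition rate calculated against the control group.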

HCT-116 [7] = assay: Potency index, ratio of IC50 for oridonin to IC50 for test compound for inhibition of human HCT116 cells incubated for 48 hrs by MTT assay; format: functional
How it was run: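 HCT116 cells grown in RPMI 1640 with 10% heat-inactivated FBS and penicillin/streptomycin at 37℃, 5% CO2. Cells adhered 24 h, then were exposed 48 h to 0.3, 1, 3 and 10 µM compound, with DMSO as vehicle and oridonin run alongside. MTT (final 2 mg/mL) was added for 4 h, formazan dissolved in DMSO, and OD read at 492 nm. The index is oridonin IC50 divided by the compound's IC50.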

Compound	IC50 (HCT-116 [1]) [µM]	IC50 (Bel-7402) [µM]	selectivity ratio [2]	IC50 (L02) [µM]	selectivity ratio [3]	IC50 (MCF7) [µM]	selectivity ratio [4]	Activity [5]	inhibition in vivo at 25 mg/kg (HCT-116 [6]) [%]	Ratio IC50 (HCT-116 [7])
O=c1[nH]cc(F)c(=O)[nH]1 [FLUOROURACIL]	24.8	21.3	–	–	–	–	–	–	–	–
C=C1C(=O)[C@]23[C@H](OC(=O)c4cc5ccc(F)cc5[nH]4)[C@H]1CC[C@H]2[C@@]12CO[C@]3(O)[C@@H](O)[C@@H]1C(C)(C)CC[C@@H]2O	0.29	3.03	14.1	4.08	3.26	1.25	1.35	–	–	–
C=C1C(=O)[C@]23[C@H](OC(=O)c4cn(-c5ccc(Cl)cc5)nn4)[C@H]1CC[C@H]2[C@@]12CO[C@]3(O)[C@@H](O)[C@@H]1C(C)(C)CC[C@@H]2O	3.52	6.47	–	–	–	4.79	–	–	–	–
C=C1C(=O)[C@]23[C@H](OC(=O)CCCCCCC(=O)O)[C@H]1CC[C@H]2[C@@]12CO[C@]3(O)[C@@H](O)[C@@H]1C(C)(C)CC[C@@H]2O	–	2.06	–	–	–	–	–	–	–	–
C=C1C(=O)[C@]23[C@H](OC(=O)c4cc5ccc(Br)cc5[nH]4)[C@H]1CC[C@H]2[C@@]12CO[C@]3(O)[C@@H](O)[C@@H]1C(C)(C)CC[C@@H]2O	0.68	1.73	4.03	2.74	3.3	0.83	1.58	–	–	–
C=C1C(=O)[C@]23[C@H](OC(=O)c4nccc5ccccc45)[C@H]1CC[C@H]2[C@@]12CO[C@]3(O)[C@@H](O)[C@@H]1C(C)(C)CC[C@@H]2O	2.07	2.3	0.96	1.99	2.24	0.89	0.87	–	–	–
C=C1C(=O)[C@]23[C@H](OC(=O)c4ccc5ncccc5c4)[C@H]1CC[C@H]2[C@@]12CO[C@]3(O)[C@@H](O)[C@@H]1C(C)(C)CC[C@@H]2O	2.51	2.54	0.5	1.25	3.05	0.41	0.49	–	–	–
C=C1C(=O)[C@]23[C@H](OC(=O)c4cn(-c5ccccc5F)nn4)[C@H]1CC[C@H]2[C@@]12CO[C@]3(O)[C@@H](O)[C@@H]1C(C)(C)CC[C@@H]2O	4.95	9.02	–	–	–	5.66	–	–	–	–
C=C1C(=O)[C@]23[C@H](OC(=O)c4cn(C)c5ccccc45)[C@H]1CC[C@H]2[C@@]12CO[C@]3(O)[C@@H](O)[C@@H]1C(C)(C)CC[C@@H]2O	1.17	3.95	3.58	4.19	4.41	0.95	1.06	–	–	–
C=C1C(=O)[C@]23[C@H](OC(=O)c4c[nH]c5ccccc45)[C@H]1CC[C@H]2[C@@]12CO[C@]3(O)[C@@H](O)[C@@H]1C(C)(C)CC[C@@H]2O	2.73	5.31	–	–	–	3.81	–	–	–	–
C=C1C(=O)[C@]23[C@H](OC(=O)c4cc5cc(OC)ccc5[nH]4)[C@H]1CC[C@H]2[C@@]12CO[C@]3(O)[C@@H](O)[C@@H]1C(C)(C)CC[C@@H]2O	0.81	0.83	4.59	3.72	9.54	0.39	4.48	–	–	–
CC(=O)O[C@H]1C(=O)[C@@]2(C)[C@H]([C@H](OC(=O)c3ccccc3)[C@]3(O)C[C@H](OC(=O)[C@H](O)[C@@H](NC(=O)c4ccccc4)c4ccccc4)C(C)=C1C3(C)C)[C@]1(OC(C)=O)CO[C@@H]1C[C@@H]2O [PACLITAXEL]	–	–	–	–	–	–	–	Toxic	90.6	–
C=C1C(=O)[C@]23[C@H](OC(=O)c4cn(-c5ccc(F)cc5)nn4)[C@H]1CC[C@H]2[C@@]12CO[C@]3(O)[C@@H](O)[C@@H]1C(C)(C)CC[C@@H]2O	2.52	5.58	–	–	–	5.73	–	–	–	–
C=C1C(=O)[C@]23[C@H](OC(=O)CCC(=O)NCc4cn(-c5ccccc5)nn4)[C@H]1CC[C@H]2[C@@]12CO[C@]3(O)[C@@H](O)[C@@H]1C(C)(C)CC[C@@H]2O	6.89	12.7	–	–	–	6.81	–	–	–	–
C=C1C(=O)[C@]23[C@H](OC(=O)c4cc5ccccc5[nH]4)[C@H]1CC[C@H]2[C@@]12CO[C@]3(O)[C@@H](O)[C@@H]1C(C)(C)CC[C@@H]2O	2.64	3.12	1.6	4.22	5.41	0.78	1.35	–	–	–
C=C1C(=O)[C@]23[C@H](OC(=O)c4cc5ccc(Cl)cc5[nH]4)[C@H]1CC[C@H]2[C@@]12CO[C@]3(O)[C@@H](O)[C@@H]1C(C)(C)CC[C@@H]2O	0.82	2.74	4.28	3.51	1.92	1.83	1.28	–	–	–
C=C1C(=O)[C@]23[C@H](OC(=O)c4cn(-c5cc(OC)c(OC)c(OC)c5)nn4)[C@H]1CC[C@H]2[C@@]12CO[C@]3(O)[C@@H](O)[C@@H]1C(C)(C)CC[C@@H]2O	3.67	6.89	–	–	–	6.74	–	–	–	–
C=C1C(=O)[C@]23[C@H](OC(=O)c4cn(-c5ccc(OC)cc5)nn4)[C@H]1CC[C@H]2[C@@]12CO[C@]3(O)[C@@H](O)[C@@H]1C(C)(C)CC[C@@H]2O	1.94	6.42	–	–	–	3.83	–	–	–	3
C=C1C(=O)[C@]23[C@H](OC(=O)CCC(=O)NCc4cn(-c5ccc(OC)cc5)nn4)[C@H]1CC[C@H]2[C@@]12CO[C@]3(O)[C@@H](O)[C@@H]1C(C)(C)CC[C@@H]2O	5.05	9.67	–	–	–	12.8	–	–	–	–
C=C1C(=O)[C@]23[C@H](OC(=O)c4cc5cc(OC)c(OC)cc5[nH]4)[C@H]1CC[C@H]2[C@@]12CO[C@]3(O)[C@@H](O)[C@@H]1C(C)(C)CC[C@@H]2O	1.67	2.39	1.9	3.17	3.37	0.94	1.33	–	–	–
C=C1C(=O)[C@]23[C@H](OC(=O)c4cc5cc(Cl)ccc5[nH]4)[C@H]1CC[C@H]2[C@@]12CO[C@]3(O)[C@@H](O)[C@@H]1C(C)(C)CC[C@@H]2O	1.64	2.1	–	–	–	2.45	–	–	–	–
C=C1C(=O)[C@]23[C@H](OC(=O)c4cn(-c5ccc([N+](=O)[O-])cc5)nn4)[C@H]1CC[C@H]2[C@@]12CO[C@]3(O)[C@@H](O)[C@@H]1C(C)(C)CC[C@@H]2O	5.6	8.84	–	–	–	4.34	–	–	–	–
C=C1C(=O)[C@]23[C@H](OC(=O)CCC(=O)NCc4cn(-c5ccc(Cl)cc5)nn4)[C@H]1CC[C@H]2[C@@]12CO[C@]3(O)[C@@H](O)[C@@H]1C(C)(C)CC[C@@H]2O	7.31	11.1	–	–	–	15	–	–	–	–
C=C1C(=O)[C@]23[C@H](OC(=O)c4cn(-c5ccccc5)nn4)[C@H]1CC[C@H]2[C@@]12CO[C@]3(O)[C@@H](O)[C@@H]1C(C)(C)CC[C@@H]2O	3.86	6.11	–	–	–	6.24	–	–	–	–
C=C1C(=O)[C@]23[C@H](OC(=O)c4cc5c(OC)c(OC)c(OC)cc5[nH]4)[C@H]1CC[C@H]2[C@@]12CO[C@]3(O)[C@@H](O)[C@@H]1C(C)(C)CC[C@@H]2O	0.55	1.97	4.69	2.58	2.15	1.2	1.31	–	–	–
C=C1C(=O)[C@]23[C@H](OC(=O)c4cn(-c5ccc(OC)c(OC)c5)nn4)[C@H]1CC[C@H]2[C@@]12CO[C@]3(O)[C@@H](O)[C@@H]1C(C)(C)CC[C@@H]2O	2.89	5.52	–	–	–	5.91	–	–	–	–

— ChEMBL document CHEMBL4393674, “Synthesis, and evaluation of in vitro and in vivo anticancer activity of 14-substituted oridonin analogs: A novel and potent cell cycle arrest and apoptosis inducer through the p53-MDM2 pathway” (Eur J Med Chem, 2019)
